# Laboratory results: PubChem BioAssay
# Active and inactive are the calls of the source.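 How the source made its calls, unless noted: active means viability at or below 10% of carrier control in both of two separate runs; inconclusive means viability at or below 10% in only one of the two runs; inactive means the rest.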
# Columns and labels:
# [1] = Her2 expression decrease, cell viability multiplex – SKBR3 breast tumor cells, AlphaScreen, ATP viability, primary screen (AID 461;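 active means Her2 level under about 52% in both replicate screens, with viability over 70% of control, limit read from the data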;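 on Her2 level: lower value means less Her2 protein in the cells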;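 on viability: percent of carrier control wells set as 100% viability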); settings: SKBR3 Her2 protein level, 18-24 h, measured here: SKBR3 viability, ATP luminescence, at 10 µM
# [2] = molecular target: Receptor tyrosine-protein kinase erbB-2 (Homo sapiens) (UniProt P04626); assay: as above; settings: 18-24 h, at 10 µM, stronger effect = lower value
# [3] = reduced viability of SK-BR-3 breast cancer cells – cell-based, 24 h, human, pilot screen (AID 572); settings: SK-BR-3 viability, CellTiter-Glo luminescence, at 10 µM, stronger effect = lower value;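 further: compound exposure lasted between 18 and 24 h rather than exactly 24 h; 100% = carrier-treated control wells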
# [4] = HUVEC growth inhibition – cell-based, human, primary screen (AID 575;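 active means viability at or below 30% in both replicate assays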;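 further: 100% = median of untreated cell wells with 0.1% DMSO on each plate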); settings: HUVEC proliferation, CellTiter-Glo luminescence, 72 h; at 10 µM; stronger effect = lower value
# Summary of the method: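 System: primary human umbilical vein endothelial cells; Quantity: 1250 endothelial cells in each well; Buffer or medium: supplemented EBM, 2% fetal bovine serum; Doses: one dose, 10 µM final, 0.1% DMSO; Incubation: 72 h compound incubation; Technique: ATP-based CellTiter-Glo luminescent read; Evaluation: percent of median DMSO-control luminescence; Controls: vehicle and MePR control wells.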
# [5] = H69AR cell proliferation blockers – human, duplicate replicates, primary screen (AID 580;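 active means viability at or under a set limit in both replicates, limit being median viability minus 3 SD, cut at about 48% in these data, passing the limit was not always enough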;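 further: 100% = mean luminescence of untreated wells and 0% = no signal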); settings: H69AR lung tumor cells viability, ATP luminescence, 72 h; at 10 µM; stronger effect = lower value
# [6] = MRP1 drug-resistance reversers in H69AR cells – cell-based, doxorubicin co-treatment, pilot screen (AID 601;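 active means viability loss from added drug above about 55%, and viability with drug at most 40%, in both replicates, limit read from the data, passing the limit was not always enough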); settings: CellTiter-Glo, 72 h, at 10 µM; for differential viability (reversal): stronger effect = higher value
# [7] = yeast transport mutant growth inhibition pilot in 384-well plates, post-Golgi transport modulator project (AID 636; in the data active means inhibition above about 31%); settings: absorbance 615 nm, about 18 h, stronger effect = higher value
# [8] = growth suppression of yeast trafficking mutant, preliminary HTS, modulators of trafficking downstream of Golgi apparatus project, 1536-format plate, OD 615 nm (AID 637; in the data active means inhibition above about 30%); settings: yeast transport mutant growth, absorbance 615 nm, 18 h; stronger effect = higher value
# [9] = H69AR cells + 2 uM doxorubicin, measured here: viability with 2 uM doxorubicin, stronger effect = lower value
# [10] = H69AR cells, compound alone cytotoxicity
# Receptor tyrosine-protein kinase erbB-2 (Homo sapiens), sequence (P04626 whole entry, looked up): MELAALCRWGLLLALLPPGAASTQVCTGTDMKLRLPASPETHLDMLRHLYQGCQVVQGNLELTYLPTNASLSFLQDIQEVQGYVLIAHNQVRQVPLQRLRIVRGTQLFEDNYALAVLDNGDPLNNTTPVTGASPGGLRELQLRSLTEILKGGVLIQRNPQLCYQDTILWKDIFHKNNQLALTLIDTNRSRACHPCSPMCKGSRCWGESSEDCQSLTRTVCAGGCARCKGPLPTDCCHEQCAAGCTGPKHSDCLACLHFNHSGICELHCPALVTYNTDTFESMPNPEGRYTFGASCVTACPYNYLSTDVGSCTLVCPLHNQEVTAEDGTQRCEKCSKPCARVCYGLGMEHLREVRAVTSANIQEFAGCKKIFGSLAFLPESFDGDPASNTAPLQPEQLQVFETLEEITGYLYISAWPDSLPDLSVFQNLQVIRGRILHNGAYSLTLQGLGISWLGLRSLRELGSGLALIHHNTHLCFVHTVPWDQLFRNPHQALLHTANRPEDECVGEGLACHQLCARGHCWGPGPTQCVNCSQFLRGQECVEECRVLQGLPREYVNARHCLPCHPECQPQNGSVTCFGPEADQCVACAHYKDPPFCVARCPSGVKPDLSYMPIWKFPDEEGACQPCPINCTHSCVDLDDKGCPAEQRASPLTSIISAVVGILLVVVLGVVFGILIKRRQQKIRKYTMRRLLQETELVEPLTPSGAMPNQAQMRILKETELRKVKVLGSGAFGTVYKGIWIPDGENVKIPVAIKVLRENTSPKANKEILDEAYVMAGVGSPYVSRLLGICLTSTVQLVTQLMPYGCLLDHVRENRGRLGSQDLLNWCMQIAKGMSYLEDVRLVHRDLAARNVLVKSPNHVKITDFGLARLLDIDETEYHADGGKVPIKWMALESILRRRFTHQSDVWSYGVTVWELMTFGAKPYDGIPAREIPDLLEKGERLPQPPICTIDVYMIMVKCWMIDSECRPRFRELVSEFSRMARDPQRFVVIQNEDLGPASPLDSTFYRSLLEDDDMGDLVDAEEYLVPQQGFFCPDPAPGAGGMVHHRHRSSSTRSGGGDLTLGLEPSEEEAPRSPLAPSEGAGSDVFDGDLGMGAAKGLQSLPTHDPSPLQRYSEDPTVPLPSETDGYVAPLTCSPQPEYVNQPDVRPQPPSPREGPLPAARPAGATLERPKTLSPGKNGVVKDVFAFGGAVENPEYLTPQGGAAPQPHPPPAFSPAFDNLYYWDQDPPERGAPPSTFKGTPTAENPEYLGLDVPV
Compound,viability [1] [%],Her2 level [2],viability [3],viability [4],viability [5],differential viability (reversal) ([6]; H69AR cells + 2 uM doxorubicin),"viability [6, 9] [%]","viability [6, 10] [%]",inhibition [7],inhibition [8]
CC1CCC2C(C1)c1sc(=O)[nH]c1SC2(C)C (stereo not given),85,111% (inactive),85% (inactive),60.5% (inactive),106% (inactive),2.79% (inactive),103,106,0.9% (inactive),13.2% (inactive)
COC(=O)c1ccc(NC(=O)C(C)N2C(=O)c3ccccc3C2=O)cc1 (stereo not given),109,94% (inactive),109% (inactive),108% (inactive),108% (inactive),14.8% (inactive),92.8,108,0.41% (inactive),-3.65% (inactive)
CCOC(=O)c1cccc(NC(=O)CSc2nnc(C3CCCCC3)n2C)c1,91,89% (inactive),91% (inactive),92.3% (inactive),91.3% (inactive),6.58% (inactive),84.7,91.3,-6.22% (inactive),-0.95% (inactive)
O=C(Nc1ccc(S(=O)(=O)NC2CCCC2)cc1)c1cnccn1,92,82.5% (inactive),92% (inactive),104% (inactive),93.7% (inactive),2.56% (inactive),91.2,93.7,-2.5% (inactive),-4% (inactive)
COC(=O)Cn1c2c(c3cc(C)ccc31)CCCC2,83,99% (inactive),83% (inactive),103% (inactive),102% (inactive),8.28% (inactive),94.1,102,-4.74% (inactive),4.75% (inactive)
COc1ccc(NC(=O)CN(c2ccc(C)cc2)S(C)(=O)=O)c(OC)c1,90,118% (inactive),90% (inactive),84.8% (inactive),101% (inactive),11.9% (inactive),89.4,101,-2.63% (inactive),-3.5% (inactive)
CCSc1nnc2c(n1)OC=Nc1ccc(Br)cc1-2,92.5,86% (inactive),92.5% (inactive),79.3% (inactive),99.7% (inactive),12.9% (inactive),86.7,99.7,-0.66% (inactive),-4.67% (inactive)
COc1ccc(C2/C(=C(/O)c3cnn(-c4ccccc4)c3C)C(=O)C(=O)N2CCN(C)C)cc1OC (stereo not given),109,86% (inactive),109% (inactive),102% (inactive),101% (inactive),1.86% (inactive),98.7,101,-1.62% (inactive),-2.54% (inactive)
COCC(=O)Nc1sc2c(c1C(=O)OC)C(C(=O)OC)CC2 (stereo not given),75.5,108% (inactive),75.5% (inactive),84.6% (inactive),101% (inactive),12.5% (inactive),88.6,101,3.16% (inactive),11.4% (inactive)
Cc1c(Cl)cccc1N1C(=O)c2ccccc2C1=O,89.5,85.5% (inactive),89.5% (inactive),99.5% (inactive),111% (inactive),2.93% (inactive),108,111,-4.86% (inactive),-2.3% (inactive)
COc1ccc(-c2nc(C#N)c(N3CCOCC3)o2)cc1OC,111,92% (inactive),111% (inactive),89.8% (inactive),84.5% (inactive),-0.495% (inactive),85,84.5,-1.3% (inactive),9% (inactive)
Cn1c(/C(C#N)=C/Nc2ccccn2)nc2ccccc21,75,106% (inactive),75% (inactive),110% (inactive),73.5% (inactive),-12.4% (inactive),85.9,73.5,4.47% (inactive),29.5% (inactive)
O=C(OCc1nnc(-c2ccccc2)o1)c1ccc2ccccc2n1,106,116% (inactive),106% (inactive),100% (inactive),89.4% (inactive),-0.715% (inactive),90.1,89.4,3.15% (inactive),23.2% (inactive)
CCOc1ccc(-n2c(=O)cc(N3CCN(c4ccccc4)CC3)[nH]c2=O)cc1,94,84% (inactive),94% (inactive),96.1% (inactive),103% (inactive),7.43% (inactive),95.6,103,-6.13% (inactive),6.07% (inactive)
COc1ccccc1-n1nnnc1SCc1ccccc1,103,94% (inactive),103% (inactive),90.6% (inactive),97.1% (inactive),16.7% (inactive),80.3,97.1,-4.27% (inactive),1.61% (inactive)
O=C(CCN1CCN(c2ccc(F)cc2)CC1)Nc1ccccc1F,91.5,91% (inactive),91.5% (inactive),90.4% (inactive),86% (inactive),-5.33% (inactive),91.3,86,-5.73% (inactive),4.75% (inactive)
CCOc1ccc2nc(SCC(=O)N3CCCCCC3)c(C#N)cc2c1,95,82.5% (inactive),95% (inactive),87.5% (inactive),86.2% (inactive),-3.21% (inactive),89.4,86.2,-5.87% (inactive),3.28% (inactive)
C/C(N)=C(/C#N)C(=O)COC(=O)c1cc(C)n(-c2ccc(F)cc2)c1C,91,97.5% (inactive),91% (inactive),49.4% (inactive),98.1% (inactive),-0.13% (inactive),98.2,98.1,-4.53% (inactive),-1.45% (inactive)
COc1cc(C(c2sc3nc(C)nn3c2O)N2CC(C)CC(C)C2)cc(OC)c1OC (stereo not given),78,98.5% (inactive),78% (inactive),98.8% (inactive),103% (inactive),0.2% (inactive),103,103,0.9% (inactive),0.17% (inactive)
Cc1ccc(C(c2sc3nc(C)nn3c2O)N2CC(C)OC(C)C2)cc1 (stereo not given),97,93% (inactive),97% (inactive),104% (inactive),101% (inactive),11.1% (inactive),90.2,101,-1.17% (inactive),0.49% (inactive)
O=C(NCc1ccccn1)Nc1ccc2c(c1)OCO2,100,102% (inactive),100% (inactive),78.7% (inactive),92.4% (inactive),4.97% (inactive),87.4,92.4,-2.37% (inactive),-0.95% (inactive)
CCN1C(=O)c2cccc3c(NC(=O)c4ccc5c(c4)OCCO5)ccc1c23,108,89% (inactive),108% (inactive),55.5% (inactive),52.2% (inactive),-20.3% (inactive),72.5,52.2,-4.81% (inactive),0.63% (inactive)
CCOC(=O)CSc1nc2ccccc2n2cnnc12,104,76.5% (inactive),104% (inactive),91.4% (inactive),83.9% (inactive),2.78% (inactive),81.1,83.9,-5.54% (inactive),-2% (inactive)
O=S(=O)(CCOc1ccccc1)c1nc2ccccc2[nH]1,104,18.5% (active),104% (inactive),54.7% (inactive),1.98% (active),0.22% (inactive),1.77,1.98,-3.95% (inactive),3.11% (inactive)
C=CCn1c(SCC(=O)c2cc(C)n(C(C)COC)c2C)nc2sc(C)c(C)c2c1=O (stereo not given),97.5,77% (inactive),97.5% (inactive),68.2% (inactive),82.8% (inactive),60.8% (active),21.9,82.8,-8.77% (inactive),-4.6% (inactive)
Cc1cc2cc(CN(CC3CCCO3)C(=O)c3cnccn3)c(=O)[nH]c2cc1C (stereo not given),75,130% (inactive),75% (inactive),89.9% (inactive),92.3% (inactive),6.07% (inactive),86.3,92.3,-0.8% (inactive),-4.59% (inactive)
CC(C)C(=O)Nc1nnc(CCc2nnc(NC(=O)C(C)C)s2)s1,99,97% (inactive),99% (inactive),106% (inactive),93.6% (inactive),2.27% (inactive),91.3,93.6,-4.61% (inactive),0.16% (inactive)
Nc1nonc1NC(=O)CSc1nc2ccccc2s1,86,110% (inactive),86% (inactive),91.2% (inactive),90.8% (inactive),4.11% (inactive),86.7,90.8,6.18% (inactive),-8% (inactive)
O=C(CN(c1ccc(F)cc1)S(=O)(=O)c1ccc2c(c1)OCCO2)Nc1ccc2c(c1)OCO2,83,89.5% (inactive),83% (inactive),91.3% (inactive),99.8% (inactive),4.63% (inactive),95.2,99.8,0.8% (inactive),4.03% (inactive)
